From ChEMBL document CHEMBL3870322, “New telmisartan-derived PPARγ agonists: Impact of the 3D-binding mode on the pharmacological profile” (Eur J Med Chem, 2016)
Calls of active or inactive are those of the source. No cut-off for these calls is given here.

Columns and labels:
[1] = molecular target: T1, Peroxisome proliferator-activated receptor gamma (Homo sapiens, UniProt P37231); assay: Transactivation at Gal4 fused PPARgamma LBD (unknown origin) expressed in African green monkey COS7 cells after 42 hrs by luciferase assay; type: cell-based, COS-7
T1 sequence (P37231 whole entry): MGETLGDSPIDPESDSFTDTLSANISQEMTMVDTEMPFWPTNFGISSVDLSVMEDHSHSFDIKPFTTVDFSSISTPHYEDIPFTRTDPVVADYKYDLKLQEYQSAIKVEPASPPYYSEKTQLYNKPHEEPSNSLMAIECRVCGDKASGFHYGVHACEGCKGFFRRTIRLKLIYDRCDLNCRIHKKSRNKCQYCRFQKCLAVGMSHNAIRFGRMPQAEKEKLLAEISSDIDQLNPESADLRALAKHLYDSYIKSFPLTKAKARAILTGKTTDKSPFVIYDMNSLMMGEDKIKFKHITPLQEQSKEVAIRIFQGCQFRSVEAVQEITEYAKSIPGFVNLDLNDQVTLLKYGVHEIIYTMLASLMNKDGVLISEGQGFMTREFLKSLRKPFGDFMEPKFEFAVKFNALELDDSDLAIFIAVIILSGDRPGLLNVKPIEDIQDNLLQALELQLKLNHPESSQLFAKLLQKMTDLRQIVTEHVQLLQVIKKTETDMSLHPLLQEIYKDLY

[2] = (§1) Growth inhibition of human LNCAP cells expressing PPARgamma at 50 uM after 72 hrs by crystal violet staining based assay; type: functional; conditions: read-out: GI
How it was run: (§2)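 Cells seeded in complete DMEM, LNCaP at 5×10⁴/well on poly-D-lysine-coated wells, COS-7 at 3×10⁴/well. After 24 h at 37 °C, compound added at 50 µM final (DMSO vehicle). Exposure 72 h, then PBS wash, fixation in 1% […]/PBS, crystal violet staining of chromatin, absorbance 590 nm. Biomass given as % of vehicle control; mean SD of at least two independent experiments.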

[3] = molecular target: T2, Peroxisome proliferator-activated receptor gamma (Homo sapiens) (UniProt P37231); assay: Intrinsic activity at Gal4 fused PPARgamma LBD (unknown origin) expressed in African green monkey COS7 cells after 42 hrs by luciferase assay relative to pioglitazone; type: cell-based; conditions: COS-7
T2 sequence (whole entry): T1 sequence (P37231 whole entry)
How it was run: (§3)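 COS-7 cells (10⁴/well, 24 h, 37 °C, 5% CO₂) transfected in serum-free medium with pGal5-TK-Luc, pGal4-hPPARγ-LBD and pRenilla-CMV (Lipofectamine 2000). After 4 h, compound or DMSO added across a concentration series. Dual-luciferase readout at 42 h, firefly normalized to Renilla. Maximal activation expressed as % of pioglitazone. Mean SD of three independent experiments, each run in triplicate.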

[4] = Growth inhibition of African green monkey COS7 cells at 50 uM after 72 hrs by crystal violet staining based assay; type: cell-based, COS-7; conditions: chlorocebus aethiops; for inhibition at 72 h, 50 µM: COS7 cells, read-out: GI; for growth inhibition (GI): cos-7, 72 h, 50 µM; how it was run: as §2
[5] = molecular target: T3, Peroxisome proliferator-activated receptor gamma (Mus musculus, UniProt P37238); assay: Full agonist activity at PPARgamma in mouse 3T3L1 preadipocytes assessed as increase in insulin induced adipocyte differentiation by measuring triglyceride accumulation at 10 uM after 9 days by Oil-Red O staining based assay relative to control; type: cell-based; conditions: 216 h
T3 sequence (P37238 whole entry): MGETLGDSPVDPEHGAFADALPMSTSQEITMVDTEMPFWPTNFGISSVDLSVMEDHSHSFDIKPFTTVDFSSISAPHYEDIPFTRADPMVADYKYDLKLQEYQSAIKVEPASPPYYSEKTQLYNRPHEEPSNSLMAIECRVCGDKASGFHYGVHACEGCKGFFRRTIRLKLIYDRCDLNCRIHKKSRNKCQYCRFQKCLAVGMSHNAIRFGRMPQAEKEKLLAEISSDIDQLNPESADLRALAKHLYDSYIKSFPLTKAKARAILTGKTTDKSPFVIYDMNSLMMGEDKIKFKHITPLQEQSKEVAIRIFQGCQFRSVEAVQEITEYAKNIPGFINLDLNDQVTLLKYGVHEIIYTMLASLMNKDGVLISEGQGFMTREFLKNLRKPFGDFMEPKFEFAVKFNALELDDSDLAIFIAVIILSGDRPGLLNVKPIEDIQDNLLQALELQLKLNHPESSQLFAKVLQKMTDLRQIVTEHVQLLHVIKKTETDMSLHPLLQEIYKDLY
How it was run: (§4)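 Postconfluent 3T3-L1 cells (DMEM, 10% FCS) differentiated over 9 days: 3 days with insulin (0.17 µM) plus dexamethasone (1 µM), 3 days with insulin (0.17 µM), then 3 days medium alone. Compound present throughout at 1 or 10 µM; DMSO vehicle. Day 9: PBS wash, Oil-Red O staining 1 h, dye extracted with 80% isopropanol, A515 read, expressed as ratio to vehicle; mean SD, three independent experiments.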

[6] = molecular target: T3, Peroxisome proliferator-activated receptor gamma; assay: Full agonist activity at PPARgamma in mouse 3T3L1 preadipocytes assessed as increase in insulin induced adipocyte differentiation by measuring triglyceride accumulation at 1 uM after 9 days by Oil-Red O staining based assay; type: cell-based; conditions: 216 h; how it was run: as §4
[7] = tested on: LNCaP; assay: as §1; type: functional; how it was run: as §2
[8] = molecular target: T3, Peroxisome proliferator-activated receptor gamma; assay: Full agonist activity at PPARgamma in mouse 3T3L1 preadipocytes assessed as increase in insulin induced adipocyte differentiation by measuring triglyceride accumulation at 1 to 10 uM after 9 days by Oil-Red O staining based assay relative to control; type: cell-based; conditions: 216 h
[9] = tested on: 3T3-L1; assay: Induction of triglyceride accumulation in insulin-stimulated mouse 3T3L1 preadipocytes at 10 uM after 9 days by Oil-Red O staining based assay relative to control
[10] = molecular target: T2, Peroxisome proliferator-activated receptor gamma (Homo sapiens); assay: Intrinsic activity at Gal4 fused PPARgamma LBD (unknown origin) expressed in African green monkey COS7 cells at 20 uM after 42 hrs by luciferase assay relative to pioglitazone; type: cell-based; conditions: COS-7; how it was run: as §3

EC50 [1]	%max [3]	%max [10]	SMILES	inhibition of growth at 50 µM [2]	inhibition at 72 h, 50 µM [4]	fold change (FC) [5]	growth inhibition (GI) [4]	Activity [6]	growth inhibition (GI) [7]	Activity [8]	fold change (FC) [9]
5.01 µM	51.3%	–	CCCc1nc2ccccc2n1Cc1ccc(-c2ccccc2C#N)cc1	61.9%	61.9%	–	–	–	–	–	–
–	11%	–	CCCc1cc2ccccc2n1Cc1ccc(-c2ccccc2C(N)=O)cc1	27.4 to 54.1%	–	–	–	–	–	–	–
1.86 µM	40%	–	CCCc1cc2ccccc2n1Cc1ccc(-c2ccccc2C(=O)O)cc1	27.4 to 54.1%	–	> 3	–	–	–	–	–
4.71 µM	50.9%	–	CCCc1nc2c(C)cc(-c3nc4ccccc4n3C)cc2n1Cc1ccc(-c2ccccc2C(=O)O)cc1 [TELMISARTAN]	–	–	2	Non-Toxic	–	–	–	–
–	–	–	CCc1ccc(CCOc2ccc(CC3SC(=O)NC3=O)cc2)nc1 (stereo not given) [PIOGLITAZONE]	55.8%	–	–	Non-Toxic	–	–	–	–
3.06 µM	37.8%	–	CCCCCCc1nc2ccccc2n1Cc1ccc(-c2ccccc2C(N)=O)cc1	78.5%	92.8%	–	–	Active	–	–	–
0.84 µM	32.8%	–	CCCCCCCc1nc2ccccc2n1Cc1ccc(-c2ccccc2C(N)=O)cc1	–	–	–	Toxic	Active	Active	–	–
8.03 µM	21.7%	–	CCCc1cc2ccccc2n1Cc1ccc(-c2ccccc2C#N)cc1	27.4 to 54.1%	36.8%	–	–	–	–	–	–
0.4 µM	55.4%	–	CCCCCc1nc2ccccc2n1Cc1ccc(-c2ccccc2C(=O)O)cc1	–	–	–	Non-Toxic	–	–	Active	–
0.21 µM	75%	–	CCCCCCc1nc2ccccc2n1Cc1ccc(-c2ccccc2C(=O)O)cc1	–	–	–	Non-Toxic	–	–	Active	–
3.9 µM	16.2%	–	CCCCCc1nc2ccccc2n1Cc1ccc(-c2ccccc2C(N)=O)cc1	–	–	–	Toxic	Active	Active	–	–
3.15 µM	21.1%	–	CCCc1nc2ccccc2n1Cc1ccc(-c2ccccc2C(N)=O)cc1	33%	33%	–	–	–	–	–	–
1.88 µM	84.1%	–	CCCc1nc2ccccc2n1Cc1ccc(-c2ccc(C(=O)O)cc2)cc1	–	–	–	Non-Toxic	–	–	–	1.2
0.17 µM	82.5%	–	CCCCCCCc1nc2ccccc2n1Cc1ccc(-c2ccccc2C(=O)O)cc1	–	–	–	Non-Toxic	–	–	Active	–
–	–	33.1%	CCCC1Sc2ccccc2N1Cc1ccc(-c2ccccc2C(N)=O)cc1 (stereo not given)	79%	69.2%	–	–	–	–	–	–
6.24 µM	44.7%	–	CCCc1nc2ccccc2n1Cc1ccc(-c2cccc(C(=O)O)c2)cc1	–	–	–	Non-Toxic	–	–	–	2.5
1.05 µM	57.4%	–	CCCC1Sc2ccccc2N1Cc1ccc(-c2ccccc2C(=O)O)cc1 (stereo not given)	–	–	> 3	Non-Toxic	–	–	–	–

SMILES	EC50 [1]	%max [3]	%max [10]	inhibition of growth at 50 µM [2]	inhibition at 72 h, 50 µM [4]	fold change (FC) [5]	growth inhibition (GI) [4]	Activity [6]	growth inhibition (GI) [7]	Activity [8]	fold change (FC) [9]
CCCc1nc2ccccc2n1Cc1ccc(-c2ccccc2C(=O)O)cc1	4.17 to 4.19 µM	49.6%	–	–	–	–	Non-Toxic	–	–	–	3.2
